Data reported in ChEMBL document CHEMBL4814031, “In pursuit of a selective hepatocellular carcinoma therapeutic agent: Novel thalidomide derivatives with antiproliferative, antimigratory and STAT3 inhibitory properties” (Eur J Med Chem, 2021).
One block for each compound: values may come before it. Calls of active or inactive are those of the source. The rule behind the calls is not given here.

Legend:
[1] = biological target: Transcription factor p65 (Mus musculus) (UniProt Q04207); assay: Inhibition of NFkB p65 nuclear translocation in mouse BMOL-T cells assessed as change in nuclear p65 level at 10 uM incubated for 6 hrs by immunofluorescent assay relative to control; assay type: subcellular; design: scale not given: the % may be the effect or the level left; settings: Nucleus
Sequence of Transcription factor p65 (Mus musculus) (Q04207 whole entry): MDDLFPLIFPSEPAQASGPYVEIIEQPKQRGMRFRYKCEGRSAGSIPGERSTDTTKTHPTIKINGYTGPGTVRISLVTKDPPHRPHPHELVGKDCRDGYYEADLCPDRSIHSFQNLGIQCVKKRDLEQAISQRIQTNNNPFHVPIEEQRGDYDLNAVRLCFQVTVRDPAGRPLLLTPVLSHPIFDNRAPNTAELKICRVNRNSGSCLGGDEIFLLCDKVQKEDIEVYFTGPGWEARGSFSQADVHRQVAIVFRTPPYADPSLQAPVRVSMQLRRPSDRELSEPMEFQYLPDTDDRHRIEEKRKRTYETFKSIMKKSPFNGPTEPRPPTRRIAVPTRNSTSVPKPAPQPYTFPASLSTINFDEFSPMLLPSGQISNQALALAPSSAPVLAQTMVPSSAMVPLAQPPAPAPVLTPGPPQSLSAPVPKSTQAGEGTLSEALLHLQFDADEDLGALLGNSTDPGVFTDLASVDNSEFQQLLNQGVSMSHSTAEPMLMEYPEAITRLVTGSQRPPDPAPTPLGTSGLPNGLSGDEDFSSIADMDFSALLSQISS
Outline: (§1)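 BMOL cells in supplemented Williams' E medium were treated 6 h with compound or 0.1% DMSO vehicle. Fixed in 4% PFA, permeabilised with 0.1% Triton X-100, blocked, then incubated 18 h with anti-phospho-p65, -Akt or -STAT3, then secondary antibody 1 h and Hoechst. High-content imaging of per-cell intensity and nuclear:whole-cell ratio. Mean of two experiments, SD.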

[2] = (§2) Antiproliferative activity against mouse BMOL-T cells assessed as minimum concentration required for cell growth inhibition measured every 4 hrs for 3 days by IncuCyte zoom live cell analysis; assay type: functional; settings: time 3 day
Outline: (§3)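 Dose series for BMOL-T proliferation: cells plated at 1000/well, compound added from 2× solutions (final 0.1% DMSO), imaged every 4 h for 3 days. Doubling time from the log-phase linear part of a log confluence vs time curve, expressed as % change over vehicle. n = 3, SEM.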

BMOL-T [3] = assay: as §2; assay type: functional; settings: time 3.0 day; outline: as §3
[4] = Selectivity for antiproliferative activity against mouse BMOL-T cells over mouse BMOL-NT cells at 26 uM measured every 4 hrs for 3 days by IncuCyte zoom live cell analysis; settings: time 3 day
[5] = biological target: Transcription factor p65 (Mus musculus) (UniProt Q04207); assay: Inhibition of NFkB p65 phosphorylation in mouse BMOL-T cells assessed as change in phosphorylated p65 level at 10 uM incubated for 6 hrs by immunofluorescent assay relative to control; assay type: cell-based; design: scale not given: the % may be the effect or the level left; outline: as §1
BMOL-T [6] = assay: Inhibition of Akt phosphorylation in mouse BMOL-T cells assessed as change in nuclear phosphorylated Akt level at 10 uM incubated for 6 hrs by immunofluorescent assay relative to control; assay type: subcellular; design: scale not given: the % may be the effect or the level left; settings: Nucleus; outline: as §1
[7] = Inhibition of Akt phosphorylation in mouse BMOL-NT cells assessed as change in nuclear phosphorylated Akt level at 10 uM incubated for 6 hrs by immunofluorescent assay relative to control; assay type: subcellular, Nucleus; design: scale not given: the % may be the effect or the level left; outline: as §1
[8] = Inhibition of Akt phosphorylation in mouse BMOL-NT cells assessed as change in phosphorylated Akt level at 10 uM incubated for 6 hrs by immunofluorescent assay relative to control; assay type: cell-based; design: scale not given: the % may be the effect or the level left; outline: as §1
[9] = Antimigratory activity against mouse BMOL-T cells assessed as inhibition of cell migration at 10 uM incubated for 16 hrs by scratch wound healing assay relative to control; assay type: functional
Outline: (§4)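 Wound healing in BMOL-T cells plated at 20,000/well in supplemented Williams' E medium and grown 24 h. Wounds made with a Woundmaker, then medium replaced with fresh medium holding compound or 0.1% DMSO vehicle. Live-cell imaging every 2 h over 24 h, read as average wound width (µm). n = 3, SEM.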

[10] = biological target: T1, Signal transducer and activator of transcription 3 (Mus musculus, UniProt P42227); assay: Inhibition of STAT3 phosphorylation in mouse BMOL-NT cells assessed as change in nuclear phosphorylated STAT3 level at 10 uM incubated for 6 hrs by immunofluorescence assay relative to control; assay type: subcellular, Nucleus; design: scale not given: the % may be the effect or the level left; outline: as §1
T1 sequence (P42227 whole entry): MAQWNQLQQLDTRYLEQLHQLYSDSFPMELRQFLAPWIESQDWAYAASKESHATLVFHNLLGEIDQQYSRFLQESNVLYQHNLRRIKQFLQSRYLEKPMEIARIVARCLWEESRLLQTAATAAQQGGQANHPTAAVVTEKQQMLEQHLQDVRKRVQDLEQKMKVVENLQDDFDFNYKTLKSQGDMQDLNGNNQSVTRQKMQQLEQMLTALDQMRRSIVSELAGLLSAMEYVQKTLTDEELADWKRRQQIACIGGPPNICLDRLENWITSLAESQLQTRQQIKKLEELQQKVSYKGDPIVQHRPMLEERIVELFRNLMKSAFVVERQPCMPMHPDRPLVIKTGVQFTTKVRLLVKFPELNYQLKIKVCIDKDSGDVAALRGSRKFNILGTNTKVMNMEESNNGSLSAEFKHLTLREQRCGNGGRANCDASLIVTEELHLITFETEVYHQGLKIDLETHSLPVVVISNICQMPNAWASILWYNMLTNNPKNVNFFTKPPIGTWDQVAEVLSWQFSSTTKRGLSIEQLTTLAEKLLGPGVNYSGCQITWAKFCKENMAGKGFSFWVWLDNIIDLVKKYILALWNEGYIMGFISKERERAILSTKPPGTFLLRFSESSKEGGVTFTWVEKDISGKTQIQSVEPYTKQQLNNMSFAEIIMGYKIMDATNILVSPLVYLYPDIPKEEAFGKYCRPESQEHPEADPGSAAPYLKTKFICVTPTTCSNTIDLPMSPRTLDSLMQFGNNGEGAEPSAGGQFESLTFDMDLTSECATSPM

BMOL-T [11] = assay: Effect on STAT3 expression in mouse BMOL-T cells at 10 uM by AlphaLISA assay; assay type: functional, cell-based
Outline: (§5)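 AlphaLISA in BMOL-T cells treated at 10 µM with 0.1% DMSO vehicle as control. Read as normalised fluorescence for total STAT3, or as the ratio of total STAT3 to p-STAT3. n ≥ 3, SEM. Significance by ANOVA with Dunnett's test.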

[12] = Antiproliferative activity against mouse BMOL-NT cells assessed as cell growth inhibition at >10 uM measured every 4 hrs for 3 days by IncuCyte zoom live cell analysis; assay type: cell-based; settings: 72 h, time 3 day
Transcription factor p65 [13] = biological target: T2, Transcription factor p65 (Mus musculus, UniProt Q04207); assay: Inhibition of NFkB p65 nuclear translocation in mouse BMOL-NT cells assessed as change in nuclear p65 level at 10 uM incubated for 6 hrs by immunofluorescent assay relative to control; assay type: subcellular, Nucleus; design: scale not given: the % may be the effect or the level left; outline: as §1
T2 sequence (Q04207 whole entry): as the sequence (Q04207 whole entry) above

BMOL-T [14] = assay: Inhibition of Akt phosphorylation in mouse BMOL-T cells assessed as change in phosphorylated Akt level at 10 uM incubated for 6 hrs by immunofluorescent assay relative to control; assay type: cell-based; design: scale not given: the % may be the effect or the level left; outline: as §1
[15] = Selectivity for antiproliferative activity against mouse BMOL-T cells over mouse BMOL-NT cells at 10 uM measured every 4 hrs for 3 days by IncuCyte zoom live cell analysis; settings: time 3 day
Transcription factor p65 [16] = biological target: T2, Transcription factor p65; assay: Inhibition of NFkB p65 phosphorylation in mouse BMOL-NT cells assessed as change in phosphorylated p65 level at 10 uM incubated for 6 hrs by immunofluorescent assay relative to control; assay type: cell-based; design: scale not given: the % may be the effect or the level left; outline: as §1
[17] = biological target: Signal transducer and activator of transcription 3 (Mus musculus) (UniProt P42227); assay: Inhibition of STAT3 phosphorylation in mouse BMOL-T cells assessed as change in nuclear phosphorylated STAT3 level at 10 uM incubated for 6 hrs by immunofluorescence assay relative to control; assay type: subcellular; design: scale not given: the % may be the effect or the level left; settings: Nucleus; outline: as §1
Sequence of Signal transducer and activator of transcription 3 (Mus musculus) (P42227 whole entry): as the sequence (P42227 whole entry) above

[18] = biological target: T1, Signal transducer and activator of transcription 3; assay: Inhibition of STAT3 phosphorylation in mouse BMOL-NT cells assessed as change in phosphorylated STAT3 level at 10 uM incubated for 6 hrs by immunofluorescence assay relative to control; assay type: cell-based; design: scale not given: the % may be the effect or the level left; outline: as §1
BMOL-T [19] = assay: Antimigratory activity against mouse BMOL-T cells assessed as inhibition of cell migration at 10 uM incubated for 24 hrs by scratch wound healing assay; assay type: functional, cell-based; outline: as §4
[20] = biological target: Signal transducer and activator of transcription 3 (Mus musculus) (UniProt P42227); assay: Inhibition of STAT3 phosphorylation in mouse BMOL-T cells assessed as change in phosphorylated STAT3 level at 10 uM incubated for 6 hrs by immunofluorescence assay relative to control; assay type: cell-based; design: scale not given: the % may be the effect or the level left; outline: as §1
[21] = (§6) Antiproliferative activity against mouse BMOL-T cells assessed as cell growth inhibition at 10 uM measured every 4 hrs for 3 days by IncuCyte zoom live cell analysis relative to control; assay type: functional; settings: 72 h, time 3 day
[22] = Antiproliferative activity against mouse BMOL-NT cells assessed as cell growth by measuring doubling time at 10 uM measured every 4 hrs for 3 days by IncuCyte zoom live cell analysis (reference value: 18 to 19 hrs); assay type: cell-based; settings: 72 h, time 3 day
[23] = Antiproliferative activity against mouse BMOL-T cells assessed as cell growth by measuring doubling time at 10 uM measured every 4 hrs for 3 days by IncuCyte zoom live cell analysis (reference value: 14.3 to 15 hrs); assay type: functional; settings: time 3 day
[24] = Antiproliferative activity against mouse BMOL-T cells assessed as change in doubling time at 10 uM measured every 4 hrs for 3 days by IncuCyte zoom live cell analysis relative to control; assay type: functional; settings: time 3 day
[25] = Antiproliferative activity against mouse BMOL-NT cells assessed as cell growth inhibition at 10 uM measured every 4 hrs for 3 days by IncuCyte zoom live cell analysis relative to control; assay type: cell-based; settings: time 3 day; for Activity: bmol-nt, 72 h, 10 µM
[26] = biological target: Signal transducer and activator of transcription 3 (Mus musculus) (UniProt P42227); assay: Inhibition of STAT3 phosphorylation in mouse BMOL-T cells at 10 uM by AlphaLISA assay; assay type: cell-based; outline: as §5
[27] = Antiproliferative activity against mouse BMOL-NT cells assessed as change in doubling time at 10 uM measured every 4 hrs for 3 days by IncuCyte zoom live cell analysis relative to control; assay type: cell-based; settings: 72 h, time 3 day
BMOL-T [28] = assay: as §6; assay type: functional; settings: time 3.0 day

Activity [1]: -9%
Activity [5]: -7%
Activity (BMOL-T [6]): 4%
Activity [7]: -10%
Activity [8]: 4%
Activity [10]: -13%
Activity (Transcription factor p65 [13]): -11%
Activity (Transcription factor p65 [16]): -1%
Activity [17]: -10%
Activity [18]: -4%
Activity [20]: -7%
Compound: CC(C)(C)c1ccc(Nc2cccc3c2C(=O)N(C2CCC(=O)NC2=O)C3=O)cc1 (stereo not drawn)
MAC [2]: 4 µM
Activity (BMOL-T [3]): Dose-Dependent Effect
Selectivity ratio [4]: 3
inhibition at 10 µM [9]: 94%
Activity (BMOL-T [11]): inactive
Activity [12]: Toxic
Activity (BMOL-T [14]): 4%
Selectivity ratio [15]: 23
Activity (BMOL-T [19]): Active
inhibition at 10 µM [21]: 31%

Compound: CC(C)c1ccc(Nc2ccc3c(c2)C(=O)N(C2CCC(=O)NC2=O)C3=O)cc1 (stereo not drawn)
Time [22]: 17.2 h
Time [23]: 14.1 h
Activity [24]: 3%

Compound: O=C1CCC(N2C(=O)c3cccc(Sc4ccc5ccccc5n4)c3C2=O)C(=O)N1 (stereo not drawn)
Activity [25]: Non-Toxic

Compound: O=C1CCC(N2C(=O)c3cccc(Nc4ccccn4)c3C2=O)C(=O)N1 (stereo not drawn)
Activity [25]: Toxic

Compound: O=C1CCC(N2C(=O)c3cccc(Sc4ncccn4)c3C2=O)C(=O)N1 (stereo not drawn)
Activity [25]: Non-Toxic

Compound: O=C1CCC(N2C(=O)c3cccc(Oc4ccccc4)c3C2=O)C(=O)N1 (stereo not drawn)
Time [22]: 16.9 h
Time [23]: 14.3 h
Activity [24]: 6%

Compound: CC(C)c1ccc(Cc2cccc3c2C(=O)N(C2CCC(=O)NC2=O)C3=O)cc1 (stereo not drawn)
Time [22]: 17.5 h
Time [23]: 17 h
Activity [24]: 17%

inhibition [26]: inactive
Compound: CN1C(=O)CCC(N2C(=O)c3cccc(Sc4ccc(C(C)(C)C)cc4)c3C2=O)C1=O (stereo not drawn)
Time [22]: 24 h
Activity [27]: 26%
Activity (BMOL-T [11]): inactive
Time [23]: 16.3 h
Activity [24]: 14%

Activity [1]: 7%
Activity [5]: -5%
Activity (BMOL-T [6]): -16%
Activity [7]: -6%
Activity [8]: 0%
Activity [10]: -3%
Activity (Transcription factor p65 [13]): -9%
Activity (Transcription factor p65 [16]): 13%
Activity [17]: 3%
Activity [18]: 2%
Activity [20]: -4%
Compound: Nc1cccc2c1CN(C1CCC(=O)NC1=O)C2=O (stereo not drawn) [LENALIDOMIDE]
Time [22]: 18 h
inhibition at 10 µM [9]: 20%
Activity (BMOL-T [11]): inactive
Activity (BMOL-T [14]): -9%
Time [23]: 15 h

Compound: O=C1CCC(N2C(=O)c3ccccc3C2=O)C(=O)N1 (stereo not drawn) [THALIDOMIDE]
Time [22]: 18 h
Time [23]: 15 h

Compound: O=C1CCC(N2C(=O)c3cccc(Nc4ccccc4)c3C2=O)C(=O)N1 (stereo not drawn)
Time [22]: 17.4 h
Time [23]: 14.3 h
Activity [24]: 7%

Compound: O=C1CCC(N2C(=O)c3ccc(Nc4ccccc4)cc3C2=O)C(=O)N1 (stereo not drawn)
Time [22]: 17.4 h
Time [23]: 14.7 h
Activity [24]: 4%

Compound: CC(C)Oc1ccc(Nc2cccc3c2C(=O)N(C2CCC(=O)NC2=O)C3=O)cc1 (stereo not drawn)
Activity (BMOL-T [28]): Active

Compound: CCc1ccc(Nc2cccc3c2C(=O)N(C2CCC(=O)NC2=O)C3=O)cc1 (stereo not drawn)
inhibition at 72 h, 10 µM ([25]; BMOL-NT cells): ≤ 10%
Activity (BMOL-T [28]): Active

Compound: Cc1ccc(Nc2cccc3c2C(=O)N(C2CCC(=O)NC2=O)C3=O)cc1 (stereo not drawn)
Activity (BMOL-T [28]): inactive

Compound: O=C1CCC(N2C(=O)c3cccc(Cc4ccccc4)c3C2=O)C(=O)N1 (stereo not drawn)
Time [22]: 17.7 h
Activity [27]: 2%
Time [23]: 13.8 h

Compound: CC(C)c1ccc(Nc2cccc3c2C(=O)N(C2CCC(=O)NC2=O)C3=O)cc1 (stereo not drawn)
Time [22]: 17.3 h
Time [23]: 16.3 h
Activity [24]: 19%
